Test results: ChEMBL document CHEMBL1208666, “Novel 6,8-dibromo-4(3H)quinazolinone derivatives of anti-bacterial and anti-fungal activities” (2010)
≈ marks a conversion by molar mass, not a printed value. Calls of active or inactive are those of the source. The calls are words filed in the database; no cut-off is given here.

Columns and labels:
[1] = system: Staphylococcus aureus; test: Antibacterial activity against Staphylococcus aureus after 24 hrs by agar streak dilution method; format: functional
Method in brief: (§1)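 Agar streak dilution on Mueller Hinton agar. Compound stock in DMSO was added in graded amounts to molten sterile agar at 40–50 °C. This was poured 3–4 mm deep and left to solidify. Bacterial suspension of about 10^5 cfu/ml was applied to the serially diluted plates. Plates were incubated at 37 °C for 24 h to read the MIC. Strains were food-poisoning isolates from animal byproducts.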

[2] = system: Aspergillus flavus; test: Antifungal activity against Aspergillus flavus after 48 hrs by agar streak dilution method; format: functional
Method in brief: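 Fungal MIC by agar streak dilution on Sabouraud dextrose agar. Compound stock in DMSO was added in graded amounts to molten sterile medium at 40–50 °C. This was poured 3–4 mm deep and left to solidify. Fungal suspension of about 10^5 cfu/ml was applied to the serially diluted plates. Plates were incubated at 37 °C for 48 h.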

[3] = system: Salmonella typhimurium; test: Antibacterial activity against Salmonella Typhimurium after 24 hrs by agar streak dilution method; format: functional, Salmonella enterica subsp. enterica serovar Typhimurium; details: Salmonella enterica; method in brief: as §1
[4] = system: Escherichia coli; test: Antibacterial activity against Escherichia coli O157 at 100 ug/ml after 24 hrs by paper disc diffusion technique; format: functional; details: O157, 24 h, read-out: IZ
[5] = system: Aspergillus flavus; test: Antifungal activity against Aspergillus flavus at 100 ug/ml after 48 hrs by paper disc diffusion technique; format: functional; details: for zone of inhibition at 100 µg/mL: read-out: IZ
Method in brief: (§2)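 Paper disc diffusion on Sabouraud dextrose agar, autoclaved at 120 °C for 30 min. Medium at 40–50 °C was seeded at 1 ml/100 ml with a 10^5 cfu/ml fungal suspension matched to 0.9 McFarland. It was poured 3–4 mm deep, and compound discs in DMSO were applied. Plates were pre-incubated 1 h at room temperature, then 28 °C for 48 h. The inhibition zone was recorded.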

[6] = system: Bacillus cereus; test: Antibacterial activity against Bacillus cereus at 100 ug/ml after 24 hrs by paper disc diffusion technique; format: functional; details: read-out: IZ
Method in brief: (§3)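 Paper disc diffusion on Mueller Hinton agar, autoclaved at 120 °C for 30 min. Medium at 40–50 °C was seeded at 1 ml/100 ml with a 10^5 cfu/ml suspension matched to 0.9 McFarland. It was poured 3–4 mm deep, and discs with compound in DMSO were laid on it. Plates were pre-incubated 1 h at room temperature, then 37 °C for 24 h. The inhibition zone was measured.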

[7] = system: Escherichia coli; test: Antibacterial activity against Escherichia coli O157 after 24 hrs by agar streak dilution method; format: functional; details: O157, 24 h
[8] = system: Listeria monocytogenes; test: Antibacterial activity against Listeria monocytogenes after 24 hrs by agar streak dilution method; format: functional; method in brief: as §1
[9] = system: Salmonella typhimurium; test: Antibacterial activity against Salmonella Typhimurium at 100 ug/ml after 24 hrs by paper disc diffusion technique; format: functional, Salmonella enterica subsp. enterica serovar Typhimurium; details: Salmonella enterica, read-out: IZ; method in brief: as §3
[10] = system: Staphylococcus aureus; test: Antibacterial activity against Staphylococcus aureus at 100 ug/ml after 24 hrs by paper disc diffusion technique; format: functional; details: read-out: IZ; method in brief: as §3
[11] = system: Bacillus cereus; test: Antibacterial activity against Bacillus cereus after 24 hrs by agar streak dilution method; format: functional; method in brief: as §1
[12] = system: Candida albicans; test: Antifungal activity against Candida albicans at 100 ug/ml after 48 hrs by paper disc diffusion technique; format: functional; method in brief: as §2
[13] = system: Pseudomonas aeruginosa; test: Antibacterial activity against Pseudomonas aeruginosa at 100 ug/ml after 24 hrs by paper disc diffusion technique; format: functional; details: read-out: IZ; method in brief: as §3
[14] = system: Pseudomonas aeruginosa; test: Antibacterial activity against Pseudomonas aeruginosa after 24 hrs by agar streak dilution method; format: functional; method in brief: as §1
[15] = system: Listeria monocytogenes; test: Antibacterial activity against Listeria monocytogenes at 100 ug/ml after 24 hrs by paper disc diffusion technique; format: functional; details: read-out: IZ; method in brief: as §3

SMILES	MIC [1] [µg/mL]	MIC [2] [µg/mL]	MIC [3] [µg/mL]	zone of inhibition at 100 µg/mL [4] [mm]	zone of inhibition at 100 µg/mL [5] [mm]	zone of inhibition at 100 µg/mL [6] [mm]	MIC [7] [µg/mL]	MIC [8] [µg/mL]	zone of inhibition at 100 µg/mL [9] [mm]	zone of inhibition at 100 µg/mL [10] [mm]	MIC [11] [µg/mL]	inhibition zone (IZ) [12]	zone of inhibition at 100 µg/mL [13] [mm]	MIC [14] [µg/mL]	zone of inhibition at 100 µg/mL [15] [mm]	inhibition zone (IZ) [5]
Cc1ccc(/C=N/NC(=O)c2ccc(-n3c(-c4ccccc4)nc4c(Br)cc(Br)cc4c3=O)cc2)cc1	25 (≈ 40.6 µM)	20 (≈ 32.5 µM)	5 (≈ 8.11 µM)	11	12	11	40 (≈ 64.9 µM)	30 (≈ 48.7 µM)	15	12	35 (≈ 56.8 µM)	inactive	15	2.5 (≈ 4.06 µM)	13	–
O=C(N/N=C/c1ccc(Cl)cc1)c1ccc(-n2c(-c3ccccc3)nc3c(Br)cc(Br)cc3c2=O)cc1	25 (≈ 39.3 µM)	12.5 (≈ 19.6 µM)	> 50	12	16	16	20 (≈ 31.4 µM)	30 (≈ 47.1 µM)	10	12	5.5 (≈ 8.64 µM)	inactive	12	20 (≈ 31.4 µM)	14	–
O=C(O)c1cn(C2CC2)c2cc(N3CCNCC3)c(F)cc2c1=O [CIPROFLOXACIN]	1.56 (≈ 4.71 µM)	–	0.39 (≈ 1.18 µM)	18	–	20	–	1.56 (≈ 4.71 µM)	20	18	0.39 (≈ 1.18 µM)	–	19	0.78 (≈ 2.35 µM)	17	–
O=C1CC(=O)N(C(=O)c2ccc(-n3c(-c4ccccc4)nc4c(Br)cc(Br)cc4c3=O)cc2)N1	> 50	1.9 (≈ 3.26 µM)	50 (≈ 85.9 µM)	–	18	10	–	> 50	12	9	> 50	inactive	11	> 50	10	–
CC(=O)NNC(=O)c1ccc(-n2c(-c3ccccc3)nc3c(Br)cc(Br)cc3c2=O)cc1	40 (≈ 71.9 µM)	1.2 (≈ 2.16 µM)	30 (≈ 53.9 µM)	9	22	9	> 50	35 (≈ 62.9 µM)	14	11	> 50	inactive	13	25 (≈ 44.9 µM)	14	–
O=C(NN1C(=O)CSC1c1ccccc1O)c1ccc(-n2c(-c3ccccc3)nc3c(Br)cc(Br)cc3c2=O)cc1 (configuration not stated)	45 (≈ 65 µM)	–	50 (≈ 72.2 µM)	13	–	9	30 (≈ 43.3 µM)	15 (≈ 21.7 µM)	12	11	> 50	inactive	12	35 (≈ 50.5 µM)	15	inactive
O=C(NN1C(=O)CSC1c1ccccc1)c1ccc(-n2c(-c3ccccc3)nc3c(Br)cc(Br)cc3c2=O)cc1 (configuration not stated)	25 (≈ 37 µM)	–	4.1 (≈ 6.06 µM)	10	–	9	> 50	32 (≈ 47.3 µM)	16	12	50 (≈ 73.9 µM)	inactive	12	35 (≈ 51.7 µM)	13	inactive
